Assay results: ChEMBL document CHEMBL3792333, “The discovery of indole derivatives as novel hepatitis C virus inhibitors” (Eur J Med Chem, 2016)
Calls of active or inactive are those of the source. The rule behind the calls is not given here.

Tests used:
[1] = test system: Hepatitis C virus; assay: Antiviral activity against Hepatitis C virus JFH-1 infected in human Huh7.5.1 cells measured 48 hrs post infection by luciferase reporter gene assay; type: functional, organism-based, Hepacivirus hominis; settings: JFH-1, Huh-7, 48 h
Outline: (§1)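 Huh7.5.1 cells were seeded and grown 24 h at 37 °C, 5% CO₂. They were then treated with serially diluted compound and infected with Renilla luciferase-linked HCV(JFH-1) reporter virus. Luminescence was read at 48 hpi, and EC₅₀ and CC₅₀ were derived from it. SI is CC₅₀/EC₅₀. Results are the mean of three independent experiments with SD.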

[2] = Selectivity index, ratio of CC50 for human Huh7.5.1 cells infected with Hepatitis C virus JFH-1 to EC50 for Hepatitis C virus JFH-1 infected in human Huh7.5.1 cells; type: toxicity, cell-based, Huh-7; settings: read-out: Ratio CC50/EC50; outline: as §1
[3] = Cytotoxicity against human Huh7.5.1 cells infected with Hepatitis C virus JFH-1 measured 48 hrs post infection by luciferase reporter gene assay; type: cell-based, Huh-7; outline: as §1
[4] = test system: Hepatitis C virus; assay: Antiviral activity against Hepatitis C virus JFH-1 infected in human Huh7.5.1 cells assessed as inhibition of viral entry at 2 uM treated immediately after viral infection incubated for 24 hrs by luciferase reporter gene assay; type: functional, organism-based; settings: Hepacivirus hominis, Huh-7
Outline: (§2)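 Huh7.5.1 cells were seeded at 3×10⁴/well in 10% FBS-DMEM and grown overnight at 37 °C, 5% CO₂. Compound was added with 100 TCID₅₀ of HCV(JFH-1) Renilla luciferase reporter virus (0 h), or at -6 to 10 hpi. Cells were incubated 24 h at 37 °C, and luciferase activity was compared with 0.5% DMSO mock cultures.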

[5] = test system: Hepatitis C virus; assay: Antiviral activity against Hepatitis C virus JFH-1 infected in human Huh7.5.1 cells assessed as inhibition of viral RNA replication at 2 uM treated 2 to 10 hrs post infection incubated for 24 hrs by luciferase reporter gene assay; type: functional, organism-based; settings: Hepacivirus hominis, Huh-7; outline: as §2
[6] = test system: Hepatitis C virus; assay: Antiviral activity against Hepatitis C virus JFH-1 infected in human Huh7.5.1 cells assessed as inhibition of viral entry at 2 uM treated 2 to 6 hrs prior infection incubated for 24 hrs by luciferase reporter gene assay; type: functional, organism-based; settings: Hepacivirus hominis, Huh-7; outline: as §2
[7] = test system: Hepatitis C virus; assay: Antiviral activity against Hepatitis C virus JFH-1 infected in human Huh7.5.1 cells assessed as inhibition of viral entry at 2 uM treated 1 hr post infection incubated for 24 hrs by luciferase reporter gene assay; type: functional, organism-based; settings: Hepacivirus hominis, Huh-7; outline: as §2
[8] = test system: Hepatitis C virus; assay: Antiviral activity against Hepatitis C virus JFH-1 infected in human Huh7.5.1 cells assessed as inhibition of viral entry at 5 uM treated 2 to 6 hrs prior infection incubated for 24 hrs by luciferase reporter gene assay; type: functional, organism-based; settings: Hepacivirus hominis, Huh-7; outline: as §2
[9] = test system: Hepatitis C virus; assay: Antiviral activity against Hepatitis C virus JFH-1 infected in human Huh7.5.1 cells assessed as inhibition of viral RNA replication at 5 uM treated 2 to 10 hrs post infection incubated for 24 hrs by luciferase reporter gene assay; type: functional, organism-based; settings: Hepacivirus hominis, Huh-7; outline: as §2
[10] = test system: Hepatitis C virus; assay: Antiviral activity against Hepatitis C virus JFH-1 infected in human Huh7.5.1 cells assessed as inhibition of viral entry at 5 uM treated immediately after viral infection incubated for 24 hrs by luciferase reporter gene assay; type: functional, organism-based; settings: Hepacivirus hominis, Huh-7; outline: as §2
[11] = test system: Hepatitis C virus; assay: Antiviral activity against Hepatitis C virus JFH-1 infected in human Huh7.5.1 cells assessed as inhibition of viral entry at 5 uM treated 1 hr post infection incubated for 24 hrs by luciferase reporter gene assay; type: functional, organism-based; settings: Hepacivirus hominis, Huh-7; outline: as §2

Structure (SMILES)	EC50 [1]	selectivity ratio [2]	CC50 at 48 h [3]	other results
CC1=NN(c2ccccc2)C(=O)/C1=C/c1cn(C[C@H](O)CNCCCN2CCOCC2)c2ccccc12	1.25 µM	> 40	> 50 µM	
CC1=NN(c2ccc(C(F)(F)F)cc2)C(=O)/C1=C/c1cn(CC(O)CNCCCN2CCOCC2)c2ccccc12 (racemic)	4.63 µM	2.44	11.3 µM	
CC1=NN(c2ccccc2)C(=O)/C1=C/c1cn(CC(O)CNCc2ccccc2)c2ccccc12 (racemic)	> 50 µM		> 50 µM	
CC1=NN(c2ccccc2)C(=O)/C1=C/c1cn(Cc2ccccc2)c2ccccc12	17.4 µM	> 2.88	> 50 µM	
CC1=NN(c2ccc(C)cc2)C(=O)/C1=C/c1cn(CC(O)CNCCCN2CCOCC2)c2ccccc12 (racemic)	1.83 µM	19.8	36.2 µM	
CC1=NN(c2cccc(C(F)(F)F)c2)C(=O)/C1=C/c1cn(CC2CO2)c2ccccc12 (centres undefined)	5.94 µM	4.23	25.1 µM	
COc1ccc(N2N=C(C)/C(=C\c3cn(CC(O)CNCCCN4CCOCC4)c4ccccc34)C2=O)cc1 (racemic)	2.05 µM	7.53	15.4 µM	
CC1=NN(c2ccccc2)C(=O)/C1=C/c1cn(CC(O)CN2CCOCC2)c2ccccc12 (racemic)	21.9 µM	> 2.29	> 50 µM	
CC1=NN(c2ccc(C)cc2)C(=O)/C1=C/c1cn(CC2CO2)c2ccccc12 (centres undefined)	3.06 µM	4.24	13.2 µM	
CC1=NN(c2ccccc2)C(=O)/C1=C/c1cn(C)c2ccccc12	21.2 µM	> 2.36	> 50 µM	
CC1=NN(c2ccc(F)cc2)C(=O)/C1=C/c1cn(CC(O)CNCCCN2CCOCC2)c2ccccc12 (racemic)	1.02 µM	45.6	46.5 µM	inhibition [4]: Active; inhibition [5]: inactive; inhibition [6]: Active; inhibition [7]: Active
CC1=NN(c2ccccc2)C(=O)/C1=C/c1cn(CC(O)CNCCCCN2CCOCC2)c2ccccc12 (racemic)	2.03 µM	4	8.13 µM	
CC1=NN(c2ccccc2)C(=O)/C1=C/c1cn(CC2CC2)c2ccccc12	21.5 µM	> 2.32	> 50 µM	
CC1=NN(c2ccccc2F)C(=O)/C1=C/c1cn(CC(O)CNCCCN2CCOCC2)c2ccccc12 (racemic)	2.79 µM	12.3	34.2 µM	
CCCCNCC(O)Cn1cc(/C=C2/C(=O)N(c3ccccc3)N=C2C)c2ccccc21 (racemic)	> 50 µM		> 50 µM	
CC1=NN(c2ccc(Cl)cc2)C(=O)/C1=C/c1cn(CC2CO2)c2ccccc12 (centres undefined)	6.82 µM	5.17	35.3 µM	
CC1=NN(c2cccc(F)c2)C(=O)/C1=C/c1cn(C[C@H](O)CNCCCN2CCOCC2)c2ccccc12	0.74 µM	42	31.1 µM	
CCCCN(CCCC)CC(O)Cn1cc(/C=C2/C(=O)N(c3ccccc3)N=C2C)c2ccccc21 (racemic)	> 50 µM		> 50 µM	

Structure (SMILES)	EC50 [1]	selectivity ratio [2]	CC50 at 48 h [3]	other results
CC1=NN(c2ccc(F)cc2)C(=O)/C1=C/c1cn(C[C@H](O)CNCCCN2CCOCC2)c2ccccc12	0.72 µM	> 69.4	> 50 µM	
CC1=NN(c2cccc(F)c2)C(=O)/C1=C/c1cn(C[C@@H](O)CNCCCN2CCOCC2)c2ccccc12	5.87 µM	3.97	23.3 µM	
CC1=NN(c2cccc(F)c2)C(=O)/C1=C/c1cn(CC2CO2)c2ccccc12 (centres undefined)	2.65 µM	9.67	25.6 µM	
CC1=NN(c2ccc(Cl)cc2)C(=O)/C1=C/c1cn(CC(O)CNCCCN2CCOCC2)c2ccccc12 (racemic)	3.42 µM	5.12	17.5 µM	
COc1ccc(N2N=C(C)/C(=C\c3cn(CC4CO4)c4ccccc34)C2=O)cc1 (centres undefined)	2.06 µM	5.76	11.9 µM	
CC1=NN(c2ccccc2)C(=O)/C1=C/c1cn(C[C@@H](O)CNCCCN2CCOCC2)c2ccccc12	8.06 µM	2.67	21.5 µM	
CC1=NN(c2ccccc2)C(=O)/C1=C/c1cn(CC2CO2)c2ccccc12 (centres undefined)	5.78 µM	8.02	46.3 µM	inhibition [8]: Active; inhibition [9]: inactive; inhibition [10]: Active; inhibition [11]: Active
CC1=NN(c2ccc(F)cc2)C(=O)/C1=C/c1cn(CC2CO2)c2ccccc12 (centres undefined)	3.24 µM	> 15.4	> 50 µM	
CC1=NN(c2ccc(F)cc2)C(=O)/C1=C/c1cn(C[C@@H](O)CNCCCN2CCOCC2)c2ccccc12	7.12 µM	4.86	34.6 µM	
CC1=NN(c2ccccc2)C(=O)/C1=C/c1cn(CC(O)CNCCN2CCOCC2)c2ccccc12 (racemic)	5.46 µM	7.76	42.4 µM	
CC1=NN(c2ccccc2)C(=O)/C1=C/c1cn(CC(O)CNCCCN2CCOCC2)c2ccccc12 (racemic)	2.04 µM	17.6	35.8 µM	
CC1=NN(c2cccc(C(F)(F)F)c2)C(=O)/C1=C/c1cn(CC(O)CNCCCN2CCOCC2)c2ccccc12 (racemic)	2.08 µM	8.57	17.8 µM	
CC1=NN(c2ccc(C(F)(F)F)cc2)C(=O)/C1=C/c1cn(CC2CO2)c2ccccc12 (centres undefined)	7.86 µM	5.14	40.4 µM	
CC1=NN(c2ccccc2F)C(=O)/C1=C/c1cn(CC2CO2)c2ccccc12 (centres undefined)	5.11 µM	5.95	30.4 µM	
CC1=NN(c2ccccc2)C(=O)/C1=C/c1c[nH]c2ccccc12	24.5 µM	> 2.03	> 50 µM	
CC1=NN(c2cccc(F)c2)C(=O)/C1=C/c1cn(CC(O)CNCCCN2CCOCC2)c2ccccc12 (racemic)	0.92 µM	23.3	21.5 µM	
CC1=NN(C)C(=O)/C1=C/c1cn(CC2CO2)c2ccccc12 (centres undefined)	> 50 µM		> 50 µM	
